Screening results (PubChem BioAssay)
Compounds with a hit are over-represented: about 11% of the library has one in this group of screens.
Diaphorase inh – diaphorase inhibition or chemical oxidation counter-screen; diaphorase resazurin-to-resorufin fluorescence, NADH, 16 min; bacterial (C. kluyveri) enzyme, not human; inhibition, % at 20 µM; hit rate 0.69% among 190,000; AID 1217;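 active means primary screen inhibition at 20 µM above a set limit, cut at about 50% in these data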;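 further: plate controls were DMSO with full reaction for no effect and wells lacking NADH for full effect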
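controls = No-NADH positive control and DMSO neutral control | system = Clostridium kluyveri diaphorase enzyme | timing = reaction incubation of 16 min at room temperature | signal = resorufin fluorescence 544/590 nm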
Diaph act CS – diaphorase activation or chemical reduction counter-screen | Diaphorase/resazurin coupled assay, resorufin fluorescence, 16 min; hits give high values; 1 = vehicle wells, 0 = NADH-free wells | activation factor at 20 µM | hit rate 0.005% among 190,000;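 active means diaphorase activity raised at least twofold by the compound at 20 µM; inactive means activation factor below 2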
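Test system: Clostridium kluyveri diaphorase, purified enzyme. Buffer or medium: 50 mM HEPES pH 7.4 buffer plus MgCl2 and Tween 20. Also added: 0.114 mM NADH and 0.1 mM resazurin, final amounts. Dosing: compound 20 µM once, DMSO 1%. Schedule: 16 min enzyme reaction, ambient temperature. Detection: fluorescence of resorufin, 544 nm excitation, 590 nm emission.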
G6PDH counter – inhibits Leuconostoc G6PDH, flagging false hits in G6PDH-based assays. hit rate 0.12% among 200,000. Purified L. mesenteroides G6PDH, diaphorase/resazurin coupled fluorescence, 45 min. inhibition, % at 5 µM
WT yeast gro inh – growth inhibition of WT yeast, mitochondrial fusion screen | mitochondrial fusion phenotypic screen, WT strain | inhibition, % at 10 µM | hit rate 2.1% among 190,000 | AID 1362; in the data active means inhibition above about 58%; tested in S. cerevisiae
L major viab – reduces viability of Leishmania major promastigotes | resazurin fluorescence viability | inhibition, % at 10 µM | hit rate 9% among 200,000;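 further: promastigotes grown with compound for 44 hours at 28 °C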
* marks the source's active call; other numbers are inactive results; . = no result given. Unless noted, no stated cut-off is given here; in the data, active means inhibition above about 50%; inactive means the rest.

SMILES	Diaphorase inh	Diaph act CS	G6PDH counter	WT yeast gro inh	L major viab
COc1cc(CN2CCN(S(=O)(=O)c3ccc(NC(C)=O)cc3)CC2)cc(OC)c1O	43	0.6	52*	-20	-6
CCN(C(=O)CSc1cc(C)c2ccccc2n1)c1c(N)n(Cc2ccccc2)c(=O)[nH]c1=O	17	0.8	-6	-20	0
CCOc1c(O)ccc(/C=C2\SC(=S)NC2=O)c1[N+](=O)[O-]	54*	0.5	16	-13	-5
COc1c(S(=O)(=O)NCCN2CCOCC2)ccc(Cl)c1Cl	16	0.8	2	4	67*
Cc1cc(C)c2c(n1)nn1c(NCCCN(C)C)cc(C)nc21	3	1	10	18	16
CCN(CC)CCN1C2=C(C(=O)CC(C)(C)C2)C(c2cccc(F)c2)C2=C1CC(C)(C)CC2=O	10	0.9	2	-20	22
COc1ccc(-n2nc(C(=O)c3cccs3)cc(-c3nc4ccccc4[nH]3)c2=N)cc1	-11	1.1	-3	-2	99*
O=C(CN1CCOCC1)N1CCN(c2nnc(-c3ccccc3)c3ccccc23)CC1	10	0.9	-5	3	2
C/C(=N/NS(=O)(=O)c1ccccc1)c1ccc(NC(=O)C2CC2)cc1	15	0.9	13	3	5
COc1ccc(NC(=O)N2c3ccccc3CC2C)cc1OC (stereo not drawn)	11	0.9	3	95*	4
O=C(COC(=O)CCSc1ccc(Cl)cc1)NCc1ccccc1	19	0.8	5	6	60*
COc1ccc(Br)cc1S(=O)(=O)NCCN1CCOCC1	2	1	6	4	2
Cc1ccc([N+](=O)[O-])c(OCCN2CCNCC2)c1	12	0.9	-7	-4	-6
N#Cc1ccc(/C=C/C(=O)c2ccco2)cc1	8	0.9	13	0	31
Cc1cc(/C=c2/sc3nc4ccccc4n3c2=O)c(C)n1-c1ccccn1	52*	0.5	10	19	-3
Oc1c(C(Nc2nc3ccccc3s2)c2ccco2)ccc2cccnc12 (stereo not drawn)	19	0.8	1	-9	100*
COC(=O)c1ccc(CN2C(=O)NC(CC(C)C)C2=O)cc1 (stereo not drawn)	-11	1.1	1	-10	2
CC1CCCN(CCOCCSc2ccccc2)C1 (stereo not drawn)	22	0.8	1	16	98*
NC(N)=N/N=C/c1ccc(OS(=O)(=O)c2ccccc2)cc1	-22	1.2	2	-2	88*
Cc1sc(NC(=S)NC(=O)C(C)(C)C)c(C(N)=O)c1C	33	0.7	17	1	3
COc1ccccc1C1CC(c2ccc(NS(C)(=O)=O)cc2)=NN1C(=O)c1ccccc1 (stereo not drawn)	24	0.8	13	3	77*
CCOC(=O)C1(Cc2ccccc2C(F)(F)F)CCN(C(=O)c2cc(C(C)=O)n[nH]2)CC1	.	.	12	7	6
COC(=O)c1cc2c(-c3ccccc3)cc3ccccn3c-2c1C(=O)OC	29	0.7	-4	25	88*
c1ccc(CN2CCN(c3nc(-c4ccccn4)nc4ccccc34)CC2)cc1	1	1	16	48	100*
CCOC(=O)C1CCCN(CCC(=O)Nc2ccc3c(c2)CCC3)C1 (stereo not drawn)	10	0.9	2	-2	90*
SMILES	Diaphorase inh	Diaph act CS	G6PDH counter	WT yeast gro inh	L major viab
COc1ccc(CN(C)C(c2ccccc2)c2nnnn2-c2ccccc2C)c(OC)c1C (stereo not drawn)	20	0.8	6	74*	12
O=C(CSc1nc2cc(Cl)ccc2s1)NC1CCCc2ccccc21 (stereo not drawn)	22	0.8	-4	7	2
Cc1cccc(/N=C/c2c(O)ccc3oc4c(c23)CCCC4)n1	12	0.9	0	6	91*
CCOC(=O)c1oc2ccc(CNC3CCCCC3)c(Cl)c2c1C	14	0.9	4	10	96*
CCCN(CCC)CC(O)Cn1cc(/C=C/C(=O)c2ccccc2)c2ccccc21 (stereo not drawn)	9	0.9	-5	15	69*
c1ccc2c(c1)OCCOCCOCCOCCOc1ccccc1OCCOCCOCCO2	7	0.9	-5	16	99*
Cc1cc(C)n(Cc2n[nH]c(=S)n2Cc2ccccc2)n1	18	0.8	4	-2	-5
CSc1cccc(NC(=S)N(CCCN2CCCC2)Cc2cccs2)c1	1	1	4	-11	99*
CCCCOc1ccc(OCCCN2CCOCC2)cc1	11	0.9	14	31	100*
CSC1=C(C#N)C(C)CC(=O)N1 (stereo not drawn)	4	1	4	1	-4
COc1ccc(CCNCc2ccc(OCC(=O)N3CCCCC3)c(OC)c2)cc1OC	-24	1.2	5	-16	-5
O=C(CSc1oc(-c2cccs2)nc1S(=O)(=O)c1ccccc1)NC1CCCCC1	17	0.8	8	-26	98*
c1ccc(CCn2c3ccccc3c3nnc(SCc4ccc5nonc5c4)nc32)cc1	0	1	6	23	15
Cc1cccc(Nc2nc3c(S(=O)(=O)c4ccccc4)nnn3c3ccccc23)c1	15	0.9	2	6	50*
CCC(=O)c1cc(F)c(N2CCN(C(=O)Cc3ccccc3)CC2)cc1C	6	0.9	-17	0	43
CCOC(=O)/C(C#N)=C1\CCCN1CC(N)=S	9	0.9	0	1	-9
CNC(=O)c1cc2cc(OC)ccc2n1CCN(Cc1ccccc1)Cc1ccccc1	22	0.8	-5	8	100*
OCCNCc1cccc(Br)c1	2	1	-3	-12	-5
COc1ccc2cc(/C=C3\SC(=S)NC3=O)c(N3CCOCC3)nc2c1	58*	0.4	3	72*	8
CSCCC(NS(=O)(=O)c1ccc(Cl)cc1)C(=O)OCC(=O)N(C(C)C)C(C)C (stereo not drawn)	2	1	7	4	5
Nc1nc(-c2ccc(Cl)cc2)c(S(=O)(=O)c2ccccc2)s1	6	0.9	6	-24	6
Cc1ccc(OCCCCNC2CCCC(C)C2C)c(C)c1 (stereo not drawn)	-7	1.1	-1	63*	90*
COc1ccc(S(=O)(=O)N(CCc2ccccc2)CC(N)=O)cc1	9	0.9	-1	21	-5
Nc1ccc(N2CCN(c3cccc(Cl)c3)CC2)cc1	-11	1.1	6	29	89*
